Values after ≈ are worked out from the molar mass of the structure shown.
Experiments:
Staphylococcus aureus [1] = assay: Antibacterial activity against methicillin-resistant Staphylococcus aureus OM481 after 24 hrs by microdilution method; assay type: functional; details: OM481, 24 h
Summary of the method: (§1)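 Broth microdilution in Mueller-Hinton broth with 0.85% NaCl, inoculum about 10^5 CFU per 100 μL. Compounds were diluted in water from 25.6 mg/mL stocks to final 2-fold series of 0.062–128 μg/mL. Plates were incubated 24 h at 35 °C. MIC was the lowest concentration at which all triplicate wells were clear, from three independent determinations.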

Staphylococcus aureus [2] = assay: Antibacterial activity against vancomycin-intermediate Staphylococcus aureus Mu50 after 24 hrs by microdilution method; assay type: functional; details: Mu50, 24 h; summary of the method: as §1
Enterococcus [3] = assay: Antibacterial activity against vancomycin resistant Enterococcus NCTC 12201 after 24 hrs by microdilution method; assay type: functional; details: NCTC 12201, 24 h; summary of the method: as §1
Enterococcus [4] = assay: Antibacterial activity against vancomycin resistant Enterococcus FN-1 after 24 hrs by microdilution method; assay type: functional; details: FN-1, 24 h; summary of the method: as §1
[5] = Inhibition of Staphylococcus aureus DNA Topoisomerase 4-mediated decatenation of kDNA after 30 mins by densitometry
Summary of the method: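 Purchased S. aureus topoIV, one unit with 200 ng kDNA, 37 °C, 30 min. Products resolved on 1.0% agarose in TAE. IC50 of decatenation from densitometry by interpolation equation, at least three determinations.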

[6] = Inhibition of Escherichia coli DNA topoisomerase 4 subunit ParC/DNA topoisomerase 4 subunit ParE-mediated decatenation of kDNA by densitometry
Summary of the method: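 Purchased E. coli topoIV kit enzyme, one unit with 200 ng kDNA, 37 °C, 30 min. Buffer: 50 mM HEPES-KOH pH 7.6, 5 mM magnesium acetate, 100 mM potassium glutamate, 10 mM DTT, 1 mM ATP, 40% glycerol. Gel on 1.0% agarose in TAE. IC50 of decatenation from densitometry by interpolation equation, at least three determinations.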

Staphylococcus aureus [7] = assay: Antibacterial activity against methicillin-susceptible Staphylococcus aureus 209P after 24 hrs by microdilution method; assay type: functional; summary of the method: as §1
Staphylococcus aureus [8] = assay: Antibacterial activity against methicillin-resistant Staphylococcus aureus COL after 24 hrs by microdilution method; assay type: functional; summary of the method: as §1
Streptococcus pneumoniae = assay: Antibacterial activity against Streptococcus pneumoniae R6 after 24 hrs by microdilution method; assay type: functional; details: R6, 24 h
Summary of the method: (§2)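 Broth microdilution in Mueller-Hinton broth with 0.85% NaCl, inoculum about 10^5 CFU per 100 μL. Compounds diluted from 25.6 mg/mL stocks in water to 2-fold series, final 0.062–128 μg/mL. […] Three independent determinations.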

Staphylococcus aureus [9] = assay: Antibacterial activity against methicillin-resistant Staphylococcus aureus OM584 after 24 hrs by microdilution method; assay type: functional; details: OM584, 24 h; summary of the method: as §1
Staphylococcus aureus [10] = assay: Antibacterial activity against methicillin-resistant Staphylococcus aureus N315 after 24 hrs by microdilution method; assay type: functional; details: N315, 24 h; summary of the method: as §1
Escherichia coli = assay: Antibacterial activity against Escherichia coli K-12 after 24 hrs by microdilution method; assay type: functional; details: K-12, 24 h; summary of the method: as §2
[11] = Inhibition of Escherichia coli DNA gyrase assessed as inhibition of pBR322 supercoiling by densitometry
Summary of the method: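 One unit of E. coli gyrase with 0.5 μg relaxed pBR322 DNA, 37 °C, 30 min. Stopped with sucrose/EDTA dye, run on 1.0% agarose in TAE. IC50 from densitometry via log-interpolation equation.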

Pseudomonas aeruginosa = assay: Antibacterial activity against Pseudomonas aeruginosa PAO1 after 24 hrs by microdilution method; assay type: functional; details: PAO1, 24 h; summary of the method: as §2

| Structure (SMILES) | MIC (Staphylococcus aureus [1]) [µg/mL] | MIC (Staphylococcus aureus [2]) [µg/mL] | MIC (Enterococcus [3]) [µg/mL] | MIC (Enterococcus [4]) [µg/mL] | IC50 [5] [µM] | IC50 [6] [µM] | MIC (Staphylococcus aureus [7]) [µg/mL] | MIC (Staphylococcus aureus [8]) [µg/mL] | MIC (Streptococcus pneumoniae) [µg/mL] | MIC (Staphylococcus aureus [9]) [µg/mL] | MIC (Staphylococcus aureus [10]) [µg/mL] | MIC (Escherichia coli) [µg/mL] | IC50 [11] [µM] | MIC (Pseudomonas aeruginosa) [µg/mL] |
| --- | --- | --- | --- | --- | --- | --- | --- | --- | --- | --- | --- | --- | --- | --- |
| O=C(O[C@H]1[C@H](Oc2c(-c3ccc(O)c(O)c3)oc3cc(O)cc(O)c3c2=O)O[C@H](CO)[C@@H](O)[C@@H]1OC(=O)c1ccc(F)cc1)c1ccc(F)cc1 | 2 (≈ 2.82 µM) | 1 (≈ 1.41 µM) | 4 (≈ 5.65 µM) | 2 (≈ 2.82 µM) | 1.21 | 10.8 | 1 (≈ 1.41 µM) | 4 (≈ 5.65 µM) | 1 (≈ 1.41 µM) | 2 (≈ 2.82 µM) | 1 (≈ 1.41 µM) | – | – | – |
| O=C(CCCc1ccc(F)cc1)OC[C@H]1O[C@@H](Oc2c(-c3ccc(O)c(O)c3)oc3cc(O)cc(O)c3c2=O)[C@H](OC(=O)CCCc2ccc(F)cc2)[C@@H](O)[C@H]1O | 2 (≈ 2.52 µM) | 4 (≈ 5.05 µM) | 8 (≈ 10.1 µM) | 8 (≈ 10.1 µM) | 2.94 | 10.7 | 4 (≈ 5.05 µM) | 16 (≈ 20.2 µM) | 4 (≈ 5.05 µM) | 2 (≈ 2.52 µM) | 4 (≈ 5.05 µM) | > 128 | 2.98 | > 128 |
| O=C(CCc1ccc(F)cc1)OC[C@H]1O[C@@H](Oc2c(-c3ccc(O)c(O)c3)oc3cc(O)cc(O)c3c2=O)[C@H](O)[C@@H](O)[C@H]1O | 16 (≈ 26 µM) | 32 (≈ 52.1 µM) | 16 (≈ 26 µM) | 16 (≈ 26 µM) | 2.99 | 11.5 | 16 (≈ 26 µM) | 32 (≈ 52.1 µM) | 32 (≈ 52.1 µM) | 16 (≈ 26 µM) | 16 (≈ 26 µM) | > 128 | 1.4 | > 128 |
| O=c1c(O)c(-c2ccc(O)c(O)c2)oc2cc(O)cc(O)c12 [QUERCETIN] | > 128 | > 128 | > 128 | > 128 | – | 6.42 | > 128 | > 128 | > 128 | > 128 | > 128 | 64 (≈ 212 µM) | 0.14 | > 128 |
| Cc1ccc(CCC(=O)OC[C@H]2O[C@@H](Oc3c(-c4ccc(O)c(O)c4)oc4cc(O)cc(O)c4c3=O)[C@H](O)[C@@H](O)[C@H]2O)cc1 | 16 (≈ 26.2 µM) | 16 (≈ 26.2 µM) | 32 (≈ 52.4 µM) | 32 (≈ 52.4 µM) | 2.57 | 12 | 16 (≈ 26.2 µM) | 32 (≈ 52.4 µM) | 32 (≈ 52.4 µM) | 16 (≈ 26.2 µM) | 16 (≈ 26.2 µM) | > 128 | 1.79 | > 128 |
| O=c1c(O[C@@H]2O[C@H](CO)[C@H](O)[C@H](O)[C@H]2O)c(-c2ccc(O)c(O)c2)oc2cc(O)cc(O)c12 [HYPEROSIDE] | > 128 | > 128 | > 128 | > 128 | 0.07 | 3.07 | > 128 | > 128 | > 128 | > 128 | > 128 | 16 (≈ 34.5 µM) | 0.1 | 32 (≈ 68.9 µM) |
| O=C(CCc1ccc(F)cc1)O[C@H]1[C@H](Oc2c(-c3ccc(O)c(O)c3)oc3cc(O)cc(O)c3c2=O)O[C@H](CO)[C@@H](O)[C@@H]1OC(=O)CCc1ccc(F)cc1 | 2 (≈ 2.62 µM) | 1 (≈ 1.31 µM) | 1 (≈ 1.31 µM) | 1 (≈ 1.31 µM) | 0.69 | 10.4 | 0.25 (≈ 0.327 µM) | 1 (≈ 1.31 µM) | 0.5 (≈ 0.654 µM) | 2 (≈ 2.62 µM) | 0.25 (≈ 0.327 µM) | – | – | – |
| Cc1ccc(CCC(=O)O[C@H]2[C@H](Oc3c(-c4ccc(O)c(O)c4)oc4cc(O)cc(O)c4c3=O)O[C@H](CO)[C@@H](O)[C@@H]2OC(=O)CCc2ccc(C)cc2)cc1 | 2 (≈ 2.64 µM) | 1 (≈ 1.32 µM) | 4 (≈ 5.29 µM) | 2 (≈ 2.64 µM) | 2.02 | 11.6 | 1 (≈ 1.32 µM) | 4 (≈ 5.29 µM) | 1 (≈ 1.32 µM) | 2 (≈ 2.64 µM) | 1 (≈ 1.32 µM) | – | – | – |
| CO[C@@H]1[C@@H](OC(N)=O)[C@@H](O)[C@H](Oc2ccc3c(O)c(NC(=O)c4ccc(O)c(CC=C(C)C)c4)c(=O)oc3c2C)OC1(C)C [NOVOBIOCIN] | 0.25 (≈ 0.408 µM) | 8 (≈ 13.1 µM) | 2 (≈ 3.26 µM) | > 128 | – | 0.11 | 0.13 (≈ 0.212 µM) | 0.25 (≈ 0.408 µM) | 0.25 (≈ 0.408 µM) | 0.25 (≈ 0.408 µM) | 0.13 (≈ 0.212 µM) | 8 (≈ 13.1 µM) | – | 8 (≈ 13.1 µM) |

Reference: ChEMBL document CHEMBL1795235, “Quercetin diacylglycoside analogues showing dual inhibition of DNA gyrase and topoisomerase IV as novel antibacterial agents” (J Med Chem, 2011)
